Reference: ChEMBL document CHEMBL4028865, “Targeted Polypharmacology: Discovery of a Highly Potent Non-Hydroxamate Dual Matrix Metalloproteinase (MMP)-10/-13 Inhibitor” (J Med Chem, 2017)

biological target: T1, Stromelysin-2 (Homo sapiens, UniProt P09238); assay: Inhibition of MMP10 (unknown origin) assessed as residual activity at 10 uM using (5-FAM/QX) FRET peptide as substrate by fluorescence assay relative to control; conditions: not given
Procedure, shortened: (§1)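 Residual enzyme activity read at a single 10 μM inhibitor concentration, in duplicate. Fluorescence assay on cleavage of the QXL520/5-FAM FRET peptide. Buffer was 50 mM HEPES pH 7.5 with 10 mM CaCl₂, 0.01% Brij-35 and 0.1 mg/ml BSA. GM6001 served as control inhibitor. Same assay system as the IC50 determinations.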
Target sequence in this assay (P09238 99-476 limits assumed): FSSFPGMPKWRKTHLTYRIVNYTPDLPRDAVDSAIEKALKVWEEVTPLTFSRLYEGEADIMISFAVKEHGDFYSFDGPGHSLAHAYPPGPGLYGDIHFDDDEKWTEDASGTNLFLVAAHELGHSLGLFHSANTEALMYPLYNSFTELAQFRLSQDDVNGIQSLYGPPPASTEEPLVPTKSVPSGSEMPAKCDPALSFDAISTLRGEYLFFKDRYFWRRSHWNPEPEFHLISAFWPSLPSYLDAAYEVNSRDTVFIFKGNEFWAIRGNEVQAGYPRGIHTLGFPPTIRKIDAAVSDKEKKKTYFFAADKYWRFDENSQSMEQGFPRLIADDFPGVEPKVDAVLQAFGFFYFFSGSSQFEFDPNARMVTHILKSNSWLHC

Row | Activity [%] | SMILES
1 | 12.8 | CNS(=O)(=O)c1ccc(Cn2cc(C#CC(=O)NCc3ccc(F)c(OC)c3)c(=O)[nH]c2=O)cc1
2 | 14.2 | COc1cc(CNC(=O)C#Cc2cn(Cc3ccc(C(=O)NCCO)cc3)c(=O)[nH]c2=O)ccc1F
3 | 15.7 | COc1cc(CNC(=O)C#Cc2cn(Cc3ccc(S(=O)(=O)N4CCOCC4)cc3)c(=O)[nH]c2=O)ccc1F
4 | 56.6 | COc1cc(CNC(=O)C#Cc2cn(Cc3ccc(C(=O)NC(C)C)cc3)c(=O)[nH]c2=O)ccc1F
5 | 30.8 | COc1cc(CNC(=O)C#Cc2cn(Cc3ccc(C(=O)NC4CC4)cc3)c(=O)[nH]c2=O)ccc1F
6 | 19.1 | COc1cc(CNC(=O)C#Cc2cn(Cc3ccc(S(N)(=O)=O)cc3)c(=O)[nH]c2=O)ccc1F

The remaining lines, values behind:

Row | SMILES | Activity [%]
7 | COC(=O)[C@H](CO)NC(=O)c1ccc(Cn2cc(C#CC(=O)NCc3ccc(F)c(OC)c3)c(=O)[nH]c2=O)cc1 | 21.9
8 | COc1cc(CNC(=O)C#Cc2cn(Cc3ccc(C(N)=O)cc3)c(=O)[nH]c2=O)ccc1F | 13.9
9 | COC(=O)CNC(=O)c1ccc(Cn2cc(C#CC(=O)NCc3ccc(F)c(OC)c3)c(=O)[nH]c2=O)cc1 | 52.8
10 | COc1cc(CNC(=O)C#Cc2cn(Cc3ccc(C(=O)N4CCC[C@@H]4C(=O)O)cc3)c(=O)[nH]c2=O)ccc1F | 68.9
11 | COC(=O)[C@H]1CCCN1C(=O)c1ccc(Cn2cc(C#CC(=O)NCc3ccc(F)c(OC)c3)c(=O)[nH]c2=O)cc1 | 17.5
12 | COc1cc(CNC(=O)C#Cc2cn(Cc3ccc(C(=O)NCC(=O)O)cc3)c(=O)[nH]c2=O)ccc1F | 68.6
13 | COc1cc(CNC(=O)C#Cc2cn(Cc3ccc(S(=O)(=O)NC(C)C)cc3)c(=O)[nH]c2=O)ccc1F | 10.2

biological target: T2, Collagenase 3 (Homo sapiens, UniProt P45452); assay: Inhibition of C-terminal tagged human recombinant MMP13 catalytic domain expressed in Escherichia coli assessed as residual activity at 10 uM using (5-FAM/QX) FRET peptide as substrate by fluorescence assay relative to control; conditions: not given; procedure, shortened: as §1

Row | Activity [%] | SMILES
14 | 1.8 | CNS(=O)(=O)c1ccc(Cn2cc(C#CC(=O)NCc3ccc(F)c(OC)c3)c(=O)[nH]c2=O)cc1
15 | 2.6 | COc1cc(CNC(=O)C#Cc2cn(Cc3ccc(C(=O)NCCO)cc3)c(=O)[nH]c2=O)ccc1F
16 | 1.2 | COc1cc(CNC(=O)C#Cc2cn(Cc3ccc(S(=O)(=O)N4CCOCC4)cc3)c(=O)[nH]c2=O)ccc1F
17 | 14.2 | COc1cc(CNC(=O)C#Cc2cn(Cc3ccc(C(=O)NC(C)C)cc3)c(=O)[nH]c2=O)ccc1F
18 | 5.9 | COc1cc(CNC(=O)C#Cc2cn(Cc3ccc(C(=O)NC4CC4)cc3)c(=O)[nH]c2=O)ccc1F
19 | 3.9 | COc1cc(CNC(=O)C#Cc2cn(Cc3ccc(S(N)(=O)=O)cc3)c(=O)[nH]c2=O)ccc1F

Further lines, the molecule ahead of its results:

Row | SMILES | Activity [%]
20 | COC(=O)[C@H](CO)NC(=O)c1ccc(Cn2cc(C#CC(=O)NCc3ccc(F)c(OC)c3)c(=O)[nH]c2=O)cc1 | 3.9
21 | COc1cc(CNC(=O)C#Cc2cn(Cc3ccc(C(N)=O)cc3)c(=O)[nH]c2=O)ccc1F | 4.4
22 | COC(=O)CNC(=O)c1ccc(Cn2cc(C#CC(=O)NCc3ccc(F)c(OC)c3)c(=O)[nH]c2=O)cc1 | 12.2
23 | COc1cc(CNC(=O)C#Cc2cn(Cc3ccc(C(=O)N4CCC[C@@H]4C(=O)O)cc3)c(=O)[nH]c2=O)ccc1F | 1.9
24 | COC(=O)[C@H]1CCCN1C(=O)c1ccc(Cn2cc(C#CC(=O)NCc3ccc(F)c(OC)c3)c(=O)[nH]c2=O)cc1 | 1.8
25 | COc1cc(CNC(=O)C#Cc2cn(Cc3ccc(C(=O)NCC(=O)O)cc3)c(=O)[nH]c2=O)ccc1F | 5.1
26 | COc1cc(CNC(=O)C#Cc2cn(Cc3ccc(S(=O)(=O)NC(C)C)cc3)c(=O)[nH]c2=O)ccc1F | 2.2

biological target: T1, Stromelysin-2; assay: Inhibition of MMP10 (unknown origin) assessed using (5-FAM/QX) FRET peptide as substrate by fluorescence assay; conditions: read-out: IC50
Procedure, shortened: (§2)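 IC50 from 10 concentrations in 3-fold dilution, starting at 10 μM or 100 μM, with two to six replicates. Run only for compounds leaving under 20% residual activity at 10 μM. Fluorescence read-out of QXL520/5-FAM FRET peptide cleavage in 50 mM HEPES pH 7.5, 10 mM CaCl₂, 0.01% Brij-35 and 0.1 mg/ml BSA. Four-parameter least-squares fit; GM6001 as control.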
Target sequence in this assay (P09238 whole entry): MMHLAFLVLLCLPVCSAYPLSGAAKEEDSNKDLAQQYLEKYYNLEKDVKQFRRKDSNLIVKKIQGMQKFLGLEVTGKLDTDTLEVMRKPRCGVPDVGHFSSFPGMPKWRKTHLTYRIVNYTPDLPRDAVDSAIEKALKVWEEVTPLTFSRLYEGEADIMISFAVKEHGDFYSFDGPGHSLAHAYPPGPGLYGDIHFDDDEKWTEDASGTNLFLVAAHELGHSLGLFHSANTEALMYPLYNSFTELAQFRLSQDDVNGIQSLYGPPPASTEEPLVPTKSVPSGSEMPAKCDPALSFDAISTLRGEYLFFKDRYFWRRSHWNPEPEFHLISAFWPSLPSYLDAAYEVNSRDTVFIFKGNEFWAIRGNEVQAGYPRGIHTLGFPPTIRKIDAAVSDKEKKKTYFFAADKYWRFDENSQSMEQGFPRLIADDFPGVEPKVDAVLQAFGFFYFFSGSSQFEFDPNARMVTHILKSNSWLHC

Row | IC50 [nM] | SMILES
27 | 531 | CNS(=O)(=O)c1ccc(Cn2cc(C#CC(=O)NCc3ccc(F)c(OC)c3)c(=O)[nH]c2=O)cc1
28 | 347 | COc1cc(CNC(=O)C#Cc2cn(Cc3ccc(C(=O)NCCO)cc3)c(=O)[nH]c2=O)ccc1F
29 | 1930 | COc1cc(CNC(=O)C#Cc2cn(Cc3ccc(S(=O)(=O)N4CCOCC4)cc3)c(=O)[nH]c2=O)ccc1F
30 | 7380 | COc1cc(CNC(=O)C#Cc2cn(Cc3ccc(S(N)(=O)=O)cc3)c(=O)[nH]c2=O)ccc1F

More lines, now with the values behind:

Row | SMILES | IC50 [nM]
31 | COc1cccc(CNC(=O)c2nc3scc(COCc4ccc(C(=O)O)cc4)c3c(=O)[nH]2)c1 [T-26c] | 358
32 | COc1cc(CNC(=O)C#Cc2cn(Cc3ccc(C(N)=O)cc3)c(=O)[nH]c2=O)ccc1F | 1210
33 | COC(=O)[C@H]1CCCN1C(=O)c1ccc(Cn2cc(C#CC(=O)NCc3ccc(F)c(OC)c3)c(=O)[nH]c2=O)cc1 | 2050
34 | O=C(O)CCCOc1cccc(CNC(=O)C#Cc2cn(Cc3ccc(C(=O)O)cc3)c(=O)[nH]c2=O)c1 | 8400
35 | COc1cc(CNC(=O)C#Cc2cn(Cc3ccc(S(=O)(=O)NC(C)C)cc3)c(=O)[nH]c2=O)ccc1F | 147

same assay, conditions: read-out: pIC50 (converted)

Row | IC50 [nM] | SMILES
36 | 407 to 676 | CNS(=O)(=O)c1ccc(Cn2cc(C#CC(=O)NCc3ccc(F)c(OC)c3)c(=O)[nH]c2=O)cc1
37 | 275 to 398 | COc1cc(CNC(=O)C#Cc2cn(Cc3ccc(C(=O)NCCO)cc3)c(=O)[nH]c2=O)ccc1F
38 | 759 to 1700 | COc1cc(CNC(=O)C#Cc2cn(Cc3ccc(S(=O)(=O)N4CCOCC4)cc3)c(=O)[nH]c2=O)ccc1F
39 | 4790 to 18200 | COc1cc(CNC(=O)C#Cc2cn(Cc3ccc(S(N)(=O)=O)cc3)c(=O)[nH]c2=O)ccc1F

Continued, molecule first:

Row | SMILES | IC50 [nM]
40 | COc1cccc(CNC(=O)c2nc3scc(COCc4ccc(C(=O)O)cc4)c3c(=O)[nH]2)c1 [T-26c] | 309 to 407
41 | COc1cc(CNC(=O)C#Cc2cn(Cc3ccc(C(N)=O)cc3)c(=O)[nH]c2=O)ccc1F | 4790 to 18200
42 | COC(=O)[C@H]1CCCN1C(=O)c1ccc(Cn2cc(C#CC(=O)NCc3ccc(F)c(OC)c3)c(=O)[nH]c2=O)cc1 | 1260 to 4900
43 | COc1cc(CNC(=O)C#Cc2cn(Cc3ccc(S(=O)(=O)NC(C)C)cc3)c(=O)[nH]c2=O)ccc1F | 67.6 to 141

biological target: T2, Collagenase 3; assay: Inhibition of C-terminal tagged human recombinant MMP13 catalytic domain expressed in Escherichia coli using (5-FAM/QX) FRET peptide as substrate by fluorescence assay; conditions: read-out: IC50; procedure, shortened: as §2

Row | IC50 [nM] | SMILES
44 | 35 | CNS(=O)(=O)c1ccc(Cn2cc(C#CC(=O)NCc3ccc(F)c(OC)c3)c(=O)[nH]c2=O)cc1
45 | 58 | COc1cc(CNC(=O)C#Cc2cn(Cc3ccc(C(=O)NCCO)cc3)c(=O)[nH]c2=O)ccc1F
46 | 66 | COc1cc(CNC(=O)C#Cc2cn(Cc3ccc(S(=O)(=O)N4CCOCC4)cc3)c(=O)[nH]c2=O)ccc1F
47 | 258 | COc1cc(CNC(=O)C#Cc2cn(Cc3ccc(S(N)(=O)=O)cc3)c(=O)[nH]c2=O)ccc1F

Second part, the molecule before the results:

Row | SMILES | IC50 [nM]
48 | COc1cccc(CNC(=O)c2nc3scc(COCc4ccc(C(=O)O)cc4)c3c(=O)[nH]2)c1 [T-26c] | 0.19
49 | COc1cc(CNC(=O)C#Cc2cn(Cc3ccc(C(N)=O)cc3)c(=O)[nH]c2=O)ccc1F | 111
50 | COC(=O)[C@H]1CCCN1C(=O)c1ccc(Cn2cc(C#CC(=O)NCc3ccc(F)c(OC)c3)c(=O)[nH]c2=O)cc1 | 175
51 | COc1cc(CNC(=O)C#Cc2cn(Cc3ccc(S(=O)(=O)NC(C)C)cc3)c(=O)[nH]c2=O)ccc1F | 25

same assay, conditions: read-out: pIC50 (converted)

Row | IC50 [nM] | SMILES
52 | 25.7 to 40.7 | CNS(=O)(=O)c1ccc(Cn2cc(C#CC(=O)NCc3ccc(F)c(OC)c3)c(=O)[nH]c2=O)cc1
53 | 44.7 to 72.4 | COc1cc(CNC(=O)C#Cc2cn(Cc3ccc(C(=O)NCCO)cc3)c(=O)[nH]c2=O)ccc1F
54 | 16.2 to 36.3 | COc1cc(CNC(=O)C#Cc2cn(Cc3ccc(S(=O)(=O)N4CCOCC4)cc3)c(=O)[nH]c2=O)ccc1F
55 | 204 to 324 | COc1cc(CNC(=O)C#Cc2cn(Cc3ccc(S(N)(=O)=O)cc3)c(=O)[nH]c2=O)ccc1F

Second part, the molecule before the results:

Row | SMILES | IC50 [nM]
56 | COc1cccc(CNC(=O)c2nc3scc(COCc4ccc(C(=O)O)cc4)c3c(=O)[nH]2)c1 [T-26c] | 0.138 to 0.275
57 | COc1cc(CNC(=O)C#Cc2cn(Cc3ccc(C(N)=O)cc3)c(=O)[nH]c2=O)ccc1F | 77.6 to 162
58 | COC(=O)[C@H]1CCCN1C(=O)c1ccc(Cn2cc(C#CC(=O)NCc3ccc(F)c(OC)c3)c(=O)[nH]c2=O)cc1 | 209 to 219
59 | COc1cc(CNC(=O)C#Cc2cn(Cc3ccc(S(=O)(=O)NC(C)C)cc3)c(=O)[nH]c2=O)ccc1F | 15.1 to 34.7
